Reference: ChEMBL document CHEMBL4304821, “Synthesis and structure-activity relationship of nitrile-based cruzain inhibitors incorporating a trifluoroethylamine-based P2 amide replacement” (Bioorg Med Chem, 2019)
Calls of active or inactive are those of the source. The rule behind the calls is not given here.

Legend:
Trypanosoma cruzi = experiment: Antitrypanosomal activity against Trypanosoma cruzi Y strain amastigotes infected in human U2OS cells assessed as parasite growth inhibition after 72 hrs post infection by DRAQ5 staining based analysis; format: functional, organism-based
In short: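 U2OS cells were seeded at 700/well in high DMEM and held 24 h at 37 °C/5% CO2. They were infected with T. cruzi Y strain trypomastigotes from LLC-MK2 cultures at 4 parasites per host cell. Compounds were added on day 3 as 17 points of 2-fold dilution from 100 µM (1% DMSO final), with 96 h exposure. Cells were PFA-fixed, Draq5-stained and imaged. Infection ratio was normalized to infected DMSO and non-infected controls, and EC50 came from a sigmoidal fit. Two independent experiments were run.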

[1] = Lipophilicity, log Kw of compound by HPLC analysis; format: physicochemical
[2] = target: Cruzipain (Trypanosoma cruzi) (UniProt P25779); experiment: Inhibition of Trypanosoma cruzi cruzain assessed as initial velocity using Z-Phe-Arg-7-amido-4-methylcoumarin as substrate preincubated for 2 mins followed by susbtrate addition by fluorescence based analysis
Cruzipain (Trypanosoma cruzi), sequence (P25779 123-467 limits assumed): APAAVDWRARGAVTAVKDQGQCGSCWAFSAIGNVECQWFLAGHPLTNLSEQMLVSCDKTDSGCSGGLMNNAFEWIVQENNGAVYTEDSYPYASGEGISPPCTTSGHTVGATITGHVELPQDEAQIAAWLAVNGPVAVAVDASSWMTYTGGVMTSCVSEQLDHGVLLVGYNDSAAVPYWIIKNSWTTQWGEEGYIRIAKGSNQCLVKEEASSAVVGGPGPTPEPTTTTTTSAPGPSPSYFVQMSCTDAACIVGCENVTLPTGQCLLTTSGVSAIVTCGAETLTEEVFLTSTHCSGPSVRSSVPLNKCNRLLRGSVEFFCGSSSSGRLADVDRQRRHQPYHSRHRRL
In short: (§1)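 Recombinant cruzain was the catalytic domain of cruzipain without the C-terminal extension, used at 0.15 nM. The assay ran at 37 °C in 100 mM acetate buffer pH 5.5 with 300 mM NaCl, 5 mM DTT, 5% v/v DMSO and 0.01% Triton X-100. Hydrolysis of Z-Phe-Arg-AMC was followed as rate by fluorescence (ex 355/em 460 nm).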

Procathepsin L = Procathepsin L (Homo sapiens, UniProt P07711); experiment: Inhibition of Cathepsin L (unknown origin) using Z-Phe-Arg-7-amido-4-methylcoumarin as substrate preincubated for 2 mins followed by susbtrate addition by fluorescence based analysis
Procathepsin L, sequence (P07711 whole entry): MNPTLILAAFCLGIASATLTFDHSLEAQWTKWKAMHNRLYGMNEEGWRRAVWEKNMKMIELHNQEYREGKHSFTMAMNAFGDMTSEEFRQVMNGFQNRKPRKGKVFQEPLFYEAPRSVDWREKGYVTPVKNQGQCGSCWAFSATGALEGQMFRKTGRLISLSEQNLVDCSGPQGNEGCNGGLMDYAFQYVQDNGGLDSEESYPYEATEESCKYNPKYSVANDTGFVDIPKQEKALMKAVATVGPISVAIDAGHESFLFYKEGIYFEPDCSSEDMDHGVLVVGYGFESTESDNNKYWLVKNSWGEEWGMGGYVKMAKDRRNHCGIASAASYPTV
In short: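 Cathepsin L was used at 0.30 nM, at 37 °C in 100 mM acetate buffer pH 5.5 with 300 mM NaCl, 1 mM DTT, 1 mM EDTA, 5% v/v DMSO and 0.01% Triton X-100. Z-Phe-Arg-AMC hydrolysis rate was monitored by fluorescence (ex 355/em 460 nm).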

Cruzipain [3] = target: T1, Cruzipain (Trypanosoma cruzi, UniProt P25779); experiment: Inhibition of Trypanosoma cruzi cruzain using Z-Phe-Arg-7-amido-4-methylcoumarin as substrate preincubated for 2 mins followed by susbtrate addition by fluorescence based analysis; in short: as §1
T1 sequence (P25779 whole entry): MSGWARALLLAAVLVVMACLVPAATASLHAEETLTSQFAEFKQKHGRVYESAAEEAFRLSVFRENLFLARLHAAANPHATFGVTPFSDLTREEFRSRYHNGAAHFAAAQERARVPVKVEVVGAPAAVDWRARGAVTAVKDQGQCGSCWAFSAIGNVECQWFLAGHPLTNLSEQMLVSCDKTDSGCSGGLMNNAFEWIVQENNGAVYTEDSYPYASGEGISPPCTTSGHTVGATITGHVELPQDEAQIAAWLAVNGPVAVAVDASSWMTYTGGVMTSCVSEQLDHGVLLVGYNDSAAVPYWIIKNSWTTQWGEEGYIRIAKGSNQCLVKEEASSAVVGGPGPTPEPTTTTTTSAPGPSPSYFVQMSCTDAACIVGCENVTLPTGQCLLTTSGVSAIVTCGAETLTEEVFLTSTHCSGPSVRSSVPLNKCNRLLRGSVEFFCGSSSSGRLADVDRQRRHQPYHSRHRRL

Cruzipain [4] = target: T1, Cruzipain; experiment: Inhibition of Trypanosoma cruzi cruzain assessed as inhibitor constant using Z-Phe-Arg-7-amido-4-methylcoumarin as substrate preincubated for 2 mins followed by susbtrate addition by fluorescence based analysis; in short: as §1
[5] = Cytotoxicity in human U2OS cells assessed as reduction in cell viability after […] by DRAQ5 staining based analysis
In short: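 Infected U2OS cells (Y strain, 4 parasites/cell) were exposed to 17 2-fold concentrations starting at 100 µM in 1% DMSO. Exposure was 96 h. Wells were PFA-fixed, Draq5-stained and imaged at 20X to count host cells. CC50 is the concentration that lowers the cell ratio to 0.5 versus the mean cell number in DMSO negative-control wells. Duplicate independent experiments.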

Row | Structure (SMILES) | logKw [1] | V0 [2] [RFU/s] | Ki (Procathepsin L) [nM] | Ki (Cruzipain [3]) [nM] | Ki (Cruzipain [4]) [nM] | EC50 (Trypanosoma cruzi) [nM] | Activity (Trypanosoma cruzi) | CC50 [5] [nM]
1 | N#CC1(NC(=O)[C@H](Cc2ccccc2)N[C@H](c2ccccc2)C(F)(F)F)CC1 | 1.4 | 3.53 |  |  |  |  | inactive | 
2 | N#CC1(NC(=O)[C@H](Cc2ccccc2)N[C@@H](c2ccc(Br)cc2)C(F)(F)F)CC1 | 1.7 | 3.6 | 251 | 2000 |  |  | inactive | 
3 | N#C[C@@H](Cc1ccccc1)NC(=O)[C@H](Cc1ccccc1)N[C@@H](c1ccccc1)C(F)(F)F | 2.6 |  | 631 | 2510 |  |  | inactive | 
4 | CC(C)C[C@H](N[C@H](c1ccc(-c2ccccc2)cc1)C(F)(F)F)C(=O)N[C@H](C#N)Cc1ccccc1 | 3.1 |  |  | 251 |  |  | inactive | 
5 | N#CC1(NC(=O)[C@H](Cc2ccccc2)N[C@@H](c2cccc(Cl)c2)C(F)(F)F)CC1 |  | 3.65 |  |  | 4.01 |  |  | 
6 | CC(C)C[C@H](N[C@H](c1ccc(-c2ccccc2)cc1)C(F)(F)F)C(=O)NC1(C#N)CC1 | 2.8 |  | 631 | 63.1 |  |  | inactive | 
7 | O=C(O)[C@H](Cc1c[nH]c2ccccc12)N[C@H](c1cccc(Cl)c1)C(F)(F)F |  | 4.15 |  |  | 168 |  |  | 
8 | N#CC1(NC(=O)[C@H](Cc2ccccc2)N[C@H](c2cccc(Cl)c2)C(F)(F)F)CC1 | 1.7 | 5.81 |  | 3160 |  |  | inactive | 
9 | N#CC1(NC(=O)[C@H](Cc2ccccc2)N[C@@H](c2ccccc2)C(F)(F)F)CC1 | 1 | 2.18 | 158 | 1000 |  |  | inactive | 
10 | N#C[C@H](Cc1ccccc1)NC(=O)[C@H](Cc1ccccc1)N[C@H](c1ccc(-c2ccccc2)cc1)C(F)(F)F |  |  |  | > 10000 |  |  | inactive | 
11 | COc1ccc(C[C@H](N[C@H](c2ccccc2)C(F)(F)F)C(=O)N[C@@H](C#N)Cc2ccccc2)cc1 |  |  | > 10000 | > 10000 |  |  | inactive | 
12 | CC(C)(F)C[C@H](N[C@@H](c1ccc(-c2ccc(S(C)(=O)=O)cc2)cc1)C(F)(F)F)C(=O)NC1(C#N)CC1 [ODANACATIB] | 2 |  | 1260 |  |  |  | inactive | 
13 | CC(C)C[C@H](N[C@@H](c1ccc(-c2ccc(F)cc2)cc1)C(F)(F)F)C(=O)NC1(C#N)CC1 |  | 3.87 |  |  | 4060 |  |  | 
14 | CC(C)C[C@H](N[C@H](c1ccccc1)C(F)(F)F)C(=O)N[C@H](C#N)Cc1ccccc1 | 2.2 | 2.71 | 251 | 398 |  |  | inactive | 
15 | CC(C)C[C@H](NC(=O)c1ccccc1)C(=O)NC1(C#N)CC1 |  |  | 20 | 50.1 |  |  | inactive | 
16 | O=C(O)[C@H](Cc1c[nH]c2ccccc12)N[C@@H](c1cccc(Cl)c1)C(F)(F)F |  | 2.66 |  |  | 142 |  |  | 
17 | CC(C)C[C@H](N[C@@H](c1ccc(-c2ccccc2)cc1)C(F)(F)F)C(=O)NC1(C#N)CC1 | 2.6 | 3.85 | 794 | 7.94 |  |  | inactive | 
18 | CC(C)C[C@H](N[C@@H](c1ccc(-c2cncnc2)cc1)C(F)(F)F)C(=O)N[C@H](C#N)Cc1ccccc1 |  | 2.91 | 25.1 | 1.58 |  |  | inactive | 

Now from value to compound, other results behind:

Row | logKw [1] | V0 [2] [RFU/s] | Ki (Procathepsin L) [nM] | Ki (Cruzipain [3]) [nM] | Ki (Cruzipain [4]) [nM] | EC50 (Trypanosoma cruzi) [nM] | Structure (SMILES) | Activity (Trypanosoma cruzi) | CC50 [5] [nM]
19 |  |  |  | 39.8 |  |  | CC(C)C[C@H](N[C@@H](c1ccccc1)C(F)(F)F)C(=O)NC1(C#N)CC1 | inactive | 
20 | 2.7 |  | 1580 | 3980 |  |  | COc1ccc(C[C@H](N[C@H](c2ccccc2)C(F)(F)F)C(=O)N[C@H](C#N)Cc2ccccc2)cc1 | inactive | 
21 | 2.7 |  | 631 | 398 |  |  | COc1ccc(C[C@H](N[C@@H](c2ccccc2)C(F)(F)F)C(=O)N[C@@H](C#N)Cc2ccccc2)cc1 | inactive | 
22 |  | 3.85 |  |  | 38.8 |  | COc1ccc(C[C@H](N[C@@H](c2ccccc2)C(F)(F)F)C(=O)O)cc1 |  | 
23 | 2.8 |  | 1000 | 79.4 |  |  | CC(C)C[C@H](N[C@H](c1ccc(-c2ccc(F)cc2)cc1)C(F)(F)F)C(=O)NC1(C#N)CC1 | inactive | 
24 | 1.5 | 3.17 |  | 7940 |  |  | COc1ccc(C[C@H](N[C@H](c2ccccc2)C(F)(F)F)C(=O)NC2(C#N)CC2)cc1 |  | 
25 |  | 5.2 |  |  | 360 |  | COc1ccc(C[C@H](N[C@H](c2ccccc2)C(F)(F)F)C(=O)O)cc1 |  | 
26 |  |  | 1260 | > 10000 |  | 25600 | N#CC1(NC(=O)[C@@H](Cc2c[nH]c3ccccc23)N[C@@H](c2ccccc2)C(F)(F)F)CC1 |  | 
27 | 2.3 |  | 5.01 | 1.58 |  |  | CC(C)C[C@H](N[C@@H](c1ccccc1)C(F)(F)F)C(=O)N[C@H](C#N)Cc1ccccc1 | inactive | 
28 | 3.2 | 3.22 | 1580 | 0.631 |  |  | CC(C)C[C@H](N[C@@H](c1ccc(-c2ccccc2)cc1)C(F)(F)F)C(=O)N[C@H](C#N)Cc1ccccc1 | inactive | 
29 | 1.4 | 3.56 |  | 3980 |  |  | COc1ccc(C[C@H](N[C@@H](c2ccccc2)C(F)(F)F)C(=O)NC2(C#N)CC2)cc1 | inactive | 
30 |  |  | 1000 | > 10000 |  | 11500 | N#CC1(NC(=O)[C@H](Cc2c[nH]c3ccccc23)N[C@H](c2ccccc2)C(F)(F)F)CC1 |  | 33000
31 |  |  | 63.1 | 50.1 |  |  | CC(C)C[C@H](NC(=O)c1ccccc1)C(=O)N[C@H](C#N)Cc1ccccc1 | inactive | 
32 |  |  |  | 316 |  |  | N#CC1(NC(=O)[C@H](Cc2ccccc2)NC(=O)c2ccccc2)CC1 |  | 
33 | 1.1 | 3.75 |  | 200 | 143 |  | CC(C)C[C@H](N[C@H](c1ccccc1)C(F)(F)F)C(=O)NC1(C#N)CC1 | inactive | 
